# Source: the RNAGym collection of RNA variant scans (doi:10.1126/science.aae0568)
# Variants at the floor of the assay were thinned out.
# B1: tRNA (parent)
# chain: GUUCCGUUGGCGUAAUGGUAACGCGUCUCCCUCCUAAGGAGAAGACUGCGGGUUCGAGUCCCGUACGGAACG
# Variants of: B1
# Experiment: yeast fitness relative to wild type (ratio to wild type); higher = fitter; tRNA-Arg(CCU), competitive growth, 37 C, YPD
# Procedure, shortened: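 Variants of the tRNA-Arg(CCU) gene, chemically synthesised with a 3% per-site mutation rate at 69 sites, were placed at the native genomic locus in Saccharomyces cerevisiae. The pooled strains were competed in YPD at 37°C for 24 hours in six parallel replicates. Gene amplicons from the start population and from each end population were read by 100-nucleotide paired-end sequencing. Darwinian fitness relative to wild type came from changes in genotype frequencies; genotypes needed ≥ 100 starting reads, and estimates < 0.5 were set to 0.5.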
row,Variant,yeast fitness
1,GUUCCGUUGGCGUAAUGGUAACGCGUCUCCCCCCUAAGGAGAAGACUGCGGGUUCCAGUCCCGUACGGAACG,0.676
2,GUUCCGUUGGCGUAAUGGUAACGCGUCUCCCCCCUAAGGAGAAGACUGCGGGUUCGAGUCCCGAACGGAACG,0.789
3,GUUCCGUUGGCGUAAUGGUAACGCGUCUCCCCCCCAAGGGGAAGACUGCGGGUUCGAGUCCCGUACGGAACG,≤ 0.5
4,GUUCCGUUGGCGUAAUGGUAACGCGUCUCCCCCCUAAGGAGAAGACUGCGGGUUCGAAUCCUGUACGGCACG,0.716
5,GUUCCGUUGGCGUAAUGGUAACGCGUCUCCCCCCUAAGGAGAAGACUGCGAGUUCGAGUCCCGUACGGAUCG,0.868
6,GUUCCGUUGGCGUAAUGGUAACGCGUCUCCCCCCUAAGGAGAAGACUGCGGGUUCGAGUCCCGUACCGAACG,0.9
7,GUUCCGUUGGCGUAAUGGUAACGCGUCUCCCGCCUAAGGAGCAGACUGCGGGUUCGAGUCCCGUACGGAACG,0.62
8,GUUCCGUUGGCGUAAUGGUAACGCGUCUCCCGCCUAAGGAGGAGACUGCGGGUUCGAAUCUCGUACGGAGCG,≤ 0.5
9,GUUCCGUUGGCGUAAUGGUAACGCGUCUCCCCCCUAAGGAGAAGACUACGGGUUCGAGUCCCGUACGGAACG,0.76
10,GUUCCGUUGGCGUAAUGGUAACGCGUCUCCCCCCUAAGGAGAAGACUCCGGGUUCGAGUCCCGUACGGAACG,0.862
11,GUUCCGUUGGCGUAAUGGUAACGCGUCUCCCCCCAAAGGAGAAGACCGCGGGUUCGAGUCCCGUACGGAACG,≤ 0.5
12,GUUCCGUUGGCGUAAUGGUAACGCGUCUCCCGCCUAAGGAGAAGACUGCGGGUUCGCGUCCUGUACGGAACG,0.555
13,GUUCCGUUGGCGUAAUGGUAACGCGUCUCCCGCCUAAGGAGGAGACUGCGGGUUCGAGUCUCGUACGGAACG,≤ 0.5
14,GUUCCGUUGGCGUAAUGGUAACGCGUCUCCCCCCUAAGGAGAAGACUGCGGGUUCGAAUCCCGUACGGAACG,0.798
15,GUUCCGUUGGCGUAAUGGUAACGCGUCUCCCGCCUAAGGAGAAGGCCGUGGGUUCGAGUCCCGUACGGAUCG,≤ 0.5
16,GUUCCGUUGGCGUAAUGGUAACGCGUCUCCCCCCUAAGGAGAAGACUGCGGAUUCGACUCCCGUACGGAACG,≤ 0.5
17,GUUCCGUUGGCGUAAUGGUAACGCGUCUCCCGGCUAAGGAGAAGACUGCAGGGUCGAGUCCCGUACGGGCCG,≤ 0.5
18,GUUCCGUUGGCGUAAUGGUAACGCGUCUCCCGUCUCAGGAGAAGACUGCGGGUUCUAGUCCCGUAAGGAACG,≤ 0.5
19,GUUCCGUUGGCGUAAUGGUAACGCGUCUCCCGGCUAAGGAGAAGACUGCGGGUUCGAGUCCCGUACGGAGCG,≤ 0.5

row,Variant,yeast fitness
1,GUUCCGUUGGCGUAAUGGUAACGCGUCUCCCCCCUAAGGAGAACACUGCGGGUUCGAGUCCCGUACGGAACG,0.842
2,GUUCCGUUGGCGUAAUGGUAACGCGUCUCCCCCCUAAGGAGAAGACUCUGGGUUCGAGUCCCGUACGGAACG,0.635
3,GUUCCGUUGGCGUAAUGGUAACGCGUCUCCCCCCUAAGGAGAAGACUGCGGGUCCGAGUCCCGUACGGAACG,0.687
4,GUUCCGUUGGCGUAAUGGUAACGCGUCUCCCGCCUAAGGCGAAGACUGCGGGUUCGAGUCCCGUACGGAACG,0.692
5,GUUCCGUUGGCGUAAUGGUAACGCGUCUCCCGCCUAAGGUGAAGACUGCGGGUUCGAGUCCCGUACGGAACG,0.624
6,GUUCCGUUGGCGUAAUGGUAACGCGUCUCCCGCCUAAGGAGAAGGCUGCGGGUUCGAGUCCCGUACGGUACG,0.553
7,GUUCCGUUGGCGUAAUGGUAACGCGUCUCCCCCCUAAGGAGAAGACUGCGGGUUCGAGUCCCCUACGGAACG,0.759
8,GUUCCGUUGGCGUAAUGGUAACGCGUCUCCCGCCUAAGGAGAAGACUGCGGGUUCGAGUCCCGUACGGAACG,0.664
9,GUUCCGUUGGCGUAAUGGUAACGCGUCUCCCCCCUAAGGACAAGACCGCGGGUUCGAGUCCCGUACGGAACG,0.592
10,GUUCCGUUGGCGUAAUGGUAACGCGUCUCCCCCCUAAGGAGAAGACUGCGGCUUCGAGUCCCGUACGGAACG,0.602
11,GUUCCGUUGGCGUAAUGGUAACGCGUCUCCCCCCUAAGGAGAAGACUACGGGUUCGAGUCCCGUACGGAUCG,0.783
12,GUUCCGUUGGCGUAAUGGUAACGCGUCUCCCGCCUAAGGAGAAGACUGCGGGUUCGUGUCCCGUACGGAACG,0.527
13,GUUCCGUUGGCGUAAUGGUAACGCGUCUCCCCCCUAAGGAGAAGACAGCGGGUUCGAGUCCCGUACGGAACG,0.9
14,GUUCCGUUGGCGUAAUGGUAACGCGUCUCCCGACUAAGGAGAAGACAGCGGGUUCGAGUCCUGUAGGGAACG,≤ 0.5
15,GUUCCGUUGGCGUAAUGGUAACGCGUCUCCCGCCUAAGGUGAAGACUGCGGGUUCGAGACCCGUACGGAACG,≤ 0.5
16,GUUCCGUUGGCGUAAUGGUAACGCGUCUCCCGCCUAAGGAGAAGACUGCGGGUUCGAGUCCCGUACGGCACG,0.848
17,GUUCCGUUGGCGUAAUGGUAACGCGUCUCCCCCCCAAGGAGAAGACUGGGGGUUCGAGUCCCGUACGGAACG,0.545
18,GUUCCGUUGGCGUAAUGGUAACGCGUCUCCCGGCUAAGGAGAAGACUGCGGGUUCGAGUCCCGUAUGGUACG,≤ 0.5
19,GUUCCGUUGGCGUAAUGGUAACGCGUCUCCCGCCUAAGGAGGAGAUUGCGAGUUCGAGUCCCGUACGGAACG,≤ 0.5
